In the library only some 1.8% were active in any assay of this set; here they are far more common.
MIN6 prolif – inducers of MIN6 beta-cell proliferation, primary screen, ATP luminescence, uHTS; MIN6 cells proliferation, ATPlite luminescence, 48 h; cells starved in 0.2% serum; 100% = growth in 10% serum; actives 0.29% (n = 330,000); proliferation, % at 10 µM; AID 2380, 2010;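 active = compounds whose signal lies at least 3.5 SD above the mean of all wells on their plate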;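 note: 0% = DMSO-treated cells in low-serum medium and 100% = 10% serum control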
DAGLB inh – DAGLB lipase inhibitors, primary screen, biochemical, fluorescence, HTS. AID 504411, 2011. inhibition, % at 5.17 µM. HEK293T DAGLB membrane lysate, EnzChek fluorogenic substrate. actives 0.059% (n = 340,000); in the data active = inhibition above about 34%;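 note: 0% = enzyme with vehicle and 100% = wells lacking enzyme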
Target sequence (Q8NCG7 whole entry, looked up): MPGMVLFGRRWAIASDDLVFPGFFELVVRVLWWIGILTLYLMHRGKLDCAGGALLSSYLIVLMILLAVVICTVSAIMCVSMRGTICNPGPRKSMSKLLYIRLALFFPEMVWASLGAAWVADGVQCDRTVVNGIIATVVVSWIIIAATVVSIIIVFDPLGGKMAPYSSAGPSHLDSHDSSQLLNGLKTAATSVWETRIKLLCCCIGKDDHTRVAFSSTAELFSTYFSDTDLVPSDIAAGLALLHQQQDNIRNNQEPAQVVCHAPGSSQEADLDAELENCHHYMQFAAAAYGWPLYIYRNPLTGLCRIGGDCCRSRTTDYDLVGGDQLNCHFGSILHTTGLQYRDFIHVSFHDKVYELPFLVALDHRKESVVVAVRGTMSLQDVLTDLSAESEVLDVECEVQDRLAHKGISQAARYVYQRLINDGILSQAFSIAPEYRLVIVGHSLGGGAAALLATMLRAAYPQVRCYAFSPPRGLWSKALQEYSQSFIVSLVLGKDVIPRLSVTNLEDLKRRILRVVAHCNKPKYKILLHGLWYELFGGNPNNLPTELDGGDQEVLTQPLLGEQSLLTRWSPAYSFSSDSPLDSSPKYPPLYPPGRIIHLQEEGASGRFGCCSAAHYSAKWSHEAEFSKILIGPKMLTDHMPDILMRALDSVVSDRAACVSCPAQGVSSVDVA
MsrA inhibitor – bovine MsrA enzyme inhibitors, primary screen, biochemical, absorbance, HTS. purified bovine MsrA, absorbance read-out. AID 651718, 2012. inhibition, % at 15.5 µM. actives 0.75% (n = 360,000); in the data active = inhibition above about 4.5%;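 note: 0% = vehicle wells with enzyme and 100% = reference inhibitor wells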
MT1-MMP act inh – blockers of MT1-MMP proenzyme processing, primary screen, HT1080 RFP-PRO-GFP cells, GFP/RFP fluorescence | GFP/RFP ratio change, % at 20 µM | actives 0.061% (n = 360,000) | GFP/RFP ratio fluorescence, overnight; percent of plate control window, DMSO zero;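 active = GFP/RFP ratio change of at least 30% with cell ATP level not reduced by more than half and red fluorescence within 50% of control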
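Assay system: HT1080 RFP-PRO-GFP cells. Benchmarks: DMSO vehicle wells and RFP-L50D-GFP reporter cell wells. Times: overnight cell settling, then overnight compound exposure, 37 °C, 5% CO2. Compound: 20 µM single dose, 1% DMSO. Read-out basis: GFP/RFP fluorescence ratio.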
SKN-1 block – suppressors of acrylamide-induced Pgst-4::GFP reporter in worms, primary screen, SKN-1 inhibitor project, whole organism, uHTS, GFP/RFP fluorescence ratio, strain VP596; actives 0.49% (n = 360,000); AID 624304, 2012; inhibition, % at 21.8 µM; C. elegans VP596 Pgst-4::GFP/RFP ratio, 24 h;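 active = interference check ratio from 0.5 to 1.5 plus GFP to RFP signal ratio inhibition reaching or exceeding a fixed threshold, cut at about 30% in these data, passing the limit was not always enough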
bovine MsrA act – bovine MsrA enzyme activators, primary screen, biochemical, absorbance, HTS; Methionine sulfoxide reductase A (Bos taurus); purified bovine MsrA, absorbance read-out; activation, % at 10.6 µM; actives 0.3% (n = 360,000); AID 602163, 2012; in the data active = activation above about 7.5%;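 note: 0% = vehicle and 100% = reference activator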
Numbers without * were called inactive; · = not tested or not shown.

SMILES | MIN6 prolif | DAGLB inh | MsrA inhibitor | MT1-MMP act inh | SKN-1 block | bovine MsrA act
C=CCNC(=O)c1ccccc1NC(=O)COc1ccc(OC)cc1 | -1 | -6 | 1 | -1 | 9 | -1
COc1cc(/C=N/Nc2nc3ccccc3o2)cc(OC)c1O | -2 | -2 | 4.6* | 0 | -7 | -13
O=C(CSc1nnc(CNc2ccc(F)cc2)n1Cc1ccco1)N1CCOCC1 | -4 | 2 | 1 | -3 | 0 | -1
CCOC(=O)c1cc2cc3ccccc3cc2[nH]1 | -4 | -4 | 0 | -1 | 40* | 0
CC(Oc1ccccc1)C(=O)Nc1ccc(C(N)=O)cc1 (stereo not drawn) | -1 | 0 | -1 | -2 | 0 | -3
COC(=O)c1ccc(=O)n(Cc2ccco2)c1 | -4 | -2 | 1 | 2 | 38* | -2
CC[C@@H]1CCC[C@@H](O)[C@@H](C)C(=O)O[C@H](C)[C@@H](C)C/C=C(C)/C(OC)=C\C(=O)N(C)C([C@@H](C)CC)C(=O)N(C)[C@@H](C(C)C)C(=O)N(C)[C@@H](COC)C(=O)N2CCC[C@H]2C(=O)N(C)[C@@H](C(C)C)C(=O)N2CCC[C@H]2C(=O)O1 (stereo partly drawn) | · | · | -1 | -20 | 44* | 2
C(=C1c2ccccc2-c2ccccc21)c1ccncc1 | · | -6 | 1 | 1 | 40* | -2
CNC(=O)c1ccc2snnc2c1 | -4 | 1 | 2 | 0 | 10 | 2
CCOC(=O)N1CCN(c2cc3[nH]c(=S)[nH]c3cc2F)CC1 | 2 | 1 | -1 | 8 | 5 | 1
CCOC(=O)C1(C)/C(=N/Nc2ccc(Cl)cc2)C(=O)C(=O)N1c1ccccc1 (stereo not drawn) | -1 | 8 | 0 | 11 | 38* | 0
O=C(N[C@H](Cc1ccccc1)C(=O)NC1CCCCC1)[C@H]1O[C@@H](n2ccc(=O)[nH]c2=O)[C@H](O)[C@@H]1O | · | · | 0 | · | · | ·
Cc1cccc2c1cnn2C(=O)Nc1ccccc1Cl | -5 | -3 | 0 | -4 | 4 | 2
COc1ccccc1/C=C/C=N/NC(=O)c1ccco1 | -2 | 1 | 4.6* | 4 | 8 | -6
CC(c1ccccc1)C1CC(=O)N(c2ccc(C(=O)O)cc2)C1=O (stereo not drawn) | -2 | 5 | 1 | 2 | 10 | 1
Cc1ccc2c(c1)N(C(=O)CCC(=O)NCCN1CCOCC1)CC(C)O2 (stereo not drawn) | 6 | 1 | 0 | -6 | 0 | 1
COC(=O)c1ccc(Nc2nnc(-c3ccc(C)c(S(=O)(=O)NCC4CCCO4)c3)c3ccccc23)cc1 (stereo not drawn) | 0 | 1 | 2 | -1 | 19 | -3
O=C(CSc1ncnc2ccccc12)NCc1ccc2c(c1)OCO2 | 7.7* | 2 | 0 | -8 | 2 | -1
O=C(CN(Cc1cccs1)C(=O)CNS(=O)(=O)c1ccc(Cl)cc1)NCC1CCCO1 (stereo not drawn) | 3 | 2 | -1 | 0 | 2 | -5
COc1cc(/C=N/Nc2ccccn2)ccc1O | -3 | -2 | 4 | -4 | -1 | -4
O=C(/C=C/c1ccccc1)NC(=S)NNC(=O)c1cccnc1 | -4 | -1 | 2 | 5 | 36* | -1
N#CC1=C(N)N(c2ccc(F)cc2)C2=C(C1c1ccc(O)cc1)S(=O)(=O)CC2 (stereo not drawn) | · | 4 | 1 | 16 | 35* | -3
CC(C)c1nc(NCc2ccccc2)c(C#N)c2c1CCCC2 | -5 | -1 | 1 | -7 | 7 | -2
COC(=O)C1=C(C)N=c2s/c(=C/c3cccs3)c(=O)n2C1c1ccc(F)cc1 (stereo not drawn) | -5 | -7 | 0 | 7 | 35* | -2
CCCn1c(=O)c2c(C(=O)OCC)cc(-c3ccco3)nc2n(CCC)c1=O | · | -4 | -1 | -1 | 9 | -7
SMILES | MIN6 prolif | DAGLB inh | MsrA inhibitor | MT1-MMP act inh | SKN-1 block | bovine MsrA act
Cc1oc(-c2ccc(-c3ccccc3)cc2)nc1CN(C)C1CCOC1 (stereo not drawn) | -2 | -2 | 0 | 1 | 65* | -1
Brc1ccc(-c2nnc(-c3cccnc3)o2)cc1 | -3 | -9 | -2 | 1 | 48* | -3
Cn1c(=O)c2ncn(CC(=O)Nc3ccc4c5c(cccc35)CC4)c2n(C)c1=O | -1 | -2 | 0 | -21 | 42* | -1
COC(=O)C1=C(C)N(C)C(=NCc2ccc3c(c2)OCO3)NC1c1cccc(F)c1 (stereo not drawn) | · | · | 1 | · | · | ·
CCOc1ccccc1C(=O)NC(C(=O)N(C)Cc1ccc2c(c1)OCO2)C(C)C (stereo not drawn) | -2 | -3 | 0 | -3 | -1 | 1
Oc1cccc(/C=C/c2ccc3cccc(O)c3n2)c1 | -7 | 2 | 2 | 3 | 46* | -1
C=CC(=O)N1C/C(=C/c2ccc(F)cc2)C(=O)/C(=C\c2ccc(F)cc2)C1 | · | 2 | 5.1* | -1 | 13 | -6
Cc1ccc2nc(NC(=S)NC(=O)c3ccco3)sc2c1 | · | -1 | 1 | -1 | 6 | -2
O=C1C(=O)c2c(C(=O)c3ccccc3)coc2-c2ccccc21 | -4 | 3 | 0 | -1 | -6 | 6
Cc1ccccc1C(=O)NC(=S)Nc1ccccc1C(F)(F)F | 0 | -6 | 0 | -4 | 6 | -3
O=Cc1cc2ccccc2nc1SCc1ccc(Cl)cc1 | -5 | -4 | 2 | 10 | 3 | -3
CCCOc1cc(C)c(S(=O)(=O)NCc2cccs2)cc1C | -3 | -10 | 0 | 2 | 44* | -1
CC1OC2(C)OC(=N)C1(C#N)C(C#N)(C#N)C2c1ccccc1 (stereo not drawn) | -2 | 1 | 1 | -2 | 37 | -3
c1ccc(-c2noc(-c3ccc4ccccc4c3)n2)nc1 | -5 | -4 | · | 1 | 42* | -4
Cc1[nH]c2ccccc2c1/C=N/NC(=O)c1cccc([N+](=O)[O-])c1 | -1 | · | 4 | 0 | 1 | -6
CCCn1nnnc1NCc1ccc(N(CC)CC)cc1 | -1 | 1 | 1 | -3 | 9 | 0
O=C1c2ccccc2CCc2ccc(Br)cc21 | -3 | -6 | -1 | -1 | 36* | -1
N#Cc1[nH]nc2nc[nH]c(=O)c12 | · | · | 0 | · | · | ·
COC(=O)c1ccc(CC2(C)C(=O)Nc3ccc(-c4cccc(C(F)(F)F)c4)cc32)o1 (stereo not drawn) | · | · | 2 | 3 | 39* | -4
Fc1ccccc1/C=C/c1ccc2ccccc2n1 | -1 | -9 | 1 | 0 | 88* | -5
COc1ccc(/C=C(\NC(=O)c2ccccc2)C(=O)N/N=C/c2cccnc2)cc1 | -3 | -2 | 3 | 0 | 0 | -4
Cc1ccc(N2CCN(S(=O)(=O)c3ccc4oc(=O)ccc4c3)CC2)c(C)c1 | -2 | -3 | 0 | 3 | 43* | -1
C/C=C/C1=CC(=O)C[C@H](c2ccc(Cl)cc2)C1 | -7 | 0 | -1 | 2 | 27 | -3
O=C(COC(=O)CCc1ccccc1)Nc1ccc(F)cc1Cl | 0 | -7 | -1 | 2 | 0 | -9
